# Results from ChEMBL document CHEMBL5724801, “EUbOPEN Chemogenomics Library - Multiplex” (2024).
# Several values for one entry are separate records, joined by “and”; a condition that tells them apart may be missing. Equal values may be shown once.
# Tested on: Fibroblast
# Test: Multiplex assay against human fibroblast
# Assay type: toxicity, cell-based
# Outline: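 Cells were classed with CellPathfinder machine-learning gating, first as Hoechst high-intensity objects or normal cells, then (normal cells) as healthy, pyknosed or fragmented nuclei, and finally (pyknosed cells) as mitotic or apoptotic. Staining of live cells at seeding used Hoechst33342, BioTracker Green Microtubule Cytoskeleton Dye, MitoTracker Red and Annexin V Alexa Fluor 680, with imaging on a CQ1 microscope at 37°C and 5% CO2 after compound addition. Tubulin, mitochondrial-mass and membrane-permeability phenotypes are per cents of healthy-nucleus cells.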
# [1] = 12 h, 1 µM, compound concentration 1 uM
# [2] = 12 h, 10 µM, compound concentration 10 uM
# [3] = 24 h, 1 µM, compound concentration 1 uM
# [4] = 24 h, 10 µM, compound concentration 10 uM
# [5] = 48 h, 1 µM, compound concentration 1 uM
# [6] = 48 h, 10 µM, compound concentration 10 uM
smiles,measurement,setting,value
O=C1NC(NC23CC4CC(CC(C4)C2)C3)=N/C1=C\c1ccc2ncsc2c1,Population Apoptotic (%),[1],51.97% and 44.44%
same,Population Fragmented Nuclei (%),[1],23.55% and 19.79%
same,Population Healthy Nuclei (%),[1],57.53% and 66.62%
same,Population Hoechst High Intensity Objects (%),[1],0%
same,Population Membrane Permeable-Phenotype (%),[1],1.3% and 2.27%
same,Population Mitochondria Different-Phenotype (%),[1],3.63% and 2.49%
same,Population Mitotic Cells (%),[1],48.03% and 55.56%
same,Population Normal (%),[1],100%
same,Population Pyknosed Nuclei (%),[1],18.93% and 13.6%
same,Population Tubulin-Different-Phenotype (%),[1],8.81% and 11.79%
same,Total Cell Count,[1],671 and 662
same,Population Apoptotic (%),[2],45.21% and 45.31%
same,Population Fragmented Nuclei (%),[2],36.23% and 36.1%
same,Population Healthy Nuclei (%),[2],32.66% and 30.01%
same,Population Hoechst High Intensity Objects (%),[2],28.04% and 33.79%
same,Population Membrane Permeable-Phenotype (%),[2],0.36% and 0.46%
same,Population Mitochondria Different-Phenotype (%),[2],0%
same,Population Mitotic Cells (%),[2],54.79% and 54.69%
same,Population Normal (%),[2],71.96% and 66.21%
same,Population Pyknosed Nuclei (%),[2],31.11% and 33.89%
same,Population Tubulin-Different-Phenotype (%),[2],0.73% and 7.37%
same,Total Cell Count,[2],1166 and 1092
same,Population Apoptotic (%),[3],49.15% and 52.44%
same,Population Fragmented Nuclei (%),[3],25.03% and 19.5%
same,Population Healthy Nuclei (%),[3],59% and 67.8%
same,Population Hoechst High Intensity Objects (%),[3],0% and 0.15%
same,Population Membrane Permeable-Phenotype (%),[3],2.52% and 1.37%
same,Population Mitochondria Different-Phenotype (%),[3],0.92% and 0.91%
same,Population Mitotic Cells (%),[3],50.85% and 47.56%
same,Population Normal (%),[3],100% and 99.85%
same,Population Pyknosed Nuclei (%),[3],15.97% and 12.69%
same,Population Tubulin-Different-Phenotype (%),[3],12.84% and 17.12%
same,Total Cell Count,[3],739 and 647
same,Population Apoptotic (%),[4],48.2% and 49.02%
same,Population Fragmented Nuclei (%),[4],28.62% and 33.38%
same,Population Healthy Nuclei (%),[4],37.8% and 32.44%
same,Population Hoechst High Intensity Objects (%),[4],27.11% and 32.18%
same,Population Membrane Permeable-Phenotype (%),[4],0.64% and 0.41%
same,Population Mitochondria Different-Phenotype (%),[4],0.32% and 0%
same,Population Mitotic Cells (%),[4],51.8% and 50.98%
same,Population Normal (%),[4],72.89% and 67.82%
same,Population Pyknosed Nuclei (%),[4],33.57% and 34.18%
same,Population Tubulin-Different-Phenotype (%),[4],1.6% and 2.89%
same,Total Cell Count,[4],1136 and 1100
same,Population Apoptotic (%),[5],58.9% and 52.22%
same,Population Fragmented Nuclei (%),[5],13.24% and 13.94%
same,Population Healthy Nuclei (%),[5],69.8% and 71.47%
same,Population Hoechst High Intensity Objects (%),[5],0%
same,Population Membrane Permeable-Phenotype (%),[5],1.5% and 2.72%
same,Population Mitochondria Different-Phenotype (%),[5],1.5% and 0.91%
same,Population Mitotic Cells (%),[5],41.1% and 47.78%
same,Population Normal (%),[5],100%
same,Population Pyknosed Nuclei (%),[5],16.96% and 14.59%
same,Population Tubulin-Different-Phenotype (%),[5],20.97% and 31.75%
same,Total Cell Count,[5],861 and 617
same,Population Apoptotic (%),[6],50.75% and 49.7%
same,Population Fragmented Nuclei (%),[6],29.22% and 30.74%
same,Population Healthy Nuclei (%),[6],35.44% and 26.72%
same,Population Hoechst High Intensity Objects (%),[6],25.71% and 37.77%
same,Population Membrane Permeable-Phenotype (%),[6],0.6% and 0.49%
same,Population Mitochondria Different-Phenotype (%),[6],0.6% and 0%
same,Population Mitotic Cells (%),[6],49.25% and 50.3%
same,Population Normal (%),[6],74.29% and 62.23%
same,Population Pyknosed Nuclei (%),[6],35.34% and 42.54%
same,Population Tubulin-Different-Phenotype (%),[6],1.19% and 2.91%
same,Total Cell Count,[6],1276 and 1239
COc1ccc(CC(=O)NC(N/C(=N/C#N)Nc2cccc3ncccc23)C(C)(C)C)cc1OC (centres undefined),Population Fragmented Nuclei (%),[1],9.24% and 8.25%
same,Population Healthy Nuclei (%),[1],64.67% and 81.55%
same,Population Hoechst High Intensity Objects (%),[1],0%
same,Population Membrane Permeable-Phenotype (%),[1],1.68% and 2.98%
same,Population Mitochondria Different-Phenotype (%),[1],8.4% and 6.55%
same,Population Mitotic Cells (%),[1],95.83% and 85.71%
same,Population Normal (%),[1],100%
same,Population Pyknosed Nuclei (%),[1],26.09% and 10.19%
same,Population Tubulin-Different-Phenotype (%),[1],12.61% and 16.67%
same,Total Cell Count,[1],184 and 206
same,Population Apoptotic (%),[2],10.96% and 24.49%
same,Population Fragmented Nuclei (%),[2],7.46% and 8.67%
same,Population Healthy Nuclei (%),[2],56.22% and 63.01%
same,Population Hoechst High Intensity Objects (%),[2],0%
same,Population Membrane Permeable-Phenotype (%),[2],9.73% and 2.75%
same,Population Mitochondria Different-Phenotype (%),[2],7.96% and 16.51%
same,Population Mitotic Cells (%),[2],89.04% and 75.51%
same,Population Normal (%),[2],100%
same,Population Pyknosed Nuclei (%),[2],36.32% and 28.32%
same,Population Tubulin-Different-Phenotype (%),[2],26.55% and 38.53%
same,Total Cell Count,[2],201 and 173
same,Population Fragmented Nuclei (%),[3],11.21% and 6.25%
same,Population Healthy Nuclei (%),[3],68.16% and 81.25%
same,Population Hoechst High Intensity Objects (%),[3],0%
same,Population Membrane Permeable-Phenotype (%),[3],3.95% and 0%
same,Population Mitochondria Different-Phenotype (%),[3],10.53% and 7.1%
same,Population Mitotic Cells (%),[3],95.65% and 76.92%
same,Population Normal (%),[3],100%
same,Population Pyknosed Nuclei (%),[3],20.63% and 12.5%
same,Population Tubulin-Different-Phenotype (%),[3],19.08% and 13.02%
same,Total Cell Count,[3],223 and 208
same,Population Fragmented Nuclei (%),[4],5.12% and 8.43%
same,Population Healthy Nuclei (%),[4],64.65% and 75.3%
same,Population Hoechst High Intensity Objects (%),[4],0%
same,Population Membrane Permeable-Phenotype (%),[4],7.19% and 2.4%
same,Population Mitochondria Different-Phenotype (%),[4],10.07% and 8%
same,Population Mitotic Cells (%),[4],92.31% and 70.37%
same,Population Normal (%),[4],100%
same,Population Pyknosed Nuclei (%),[4],30.23% and 16.27%
same,Population Tubulin-Different-Phenotype (%),[4],33.09% and 40.8%
same,Total Cell Count,[4],215 and 166
same,Population Apoptotic (%),[5],0% and 18.75%
same,Population Fragmented Nuclei (%),[5],7.56% and 7.18%
same,Population Healthy Nuclei (%),[5],85.29% and 85.17%
same,Population Hoechst High Intensity Objects (%),[5],0%
same,Population Membrane Permeable-Phenotype (%),[5],0.99% and 1.12%
same,Population Mitochondria Different-Phenotype (%),[5],11.82% and 3.37%
same,Population Mitotic Cells (%),[5],100% and 81.25%
same,Population Normal (%),[5],100%
same,Population Pyknosed Nuclei (%),[5],7.14% and 7.66%
same,Population Tubulin-Different-Phenotype (%),[5],5.42% and 14.04%
same,Total Cell Count,[5],238 and 209
same,Population Apoptotic (%),[6],27.78% and 30.77%
same,Population Fragmented Nuclei (%),[6],8.23% and 15.18%
same,Population Healthy Nuclei (%),[6],83.98% and 78.01%
same,Population Hoechst High Intensity Objects (%),[6],0%
same,Population Mitochondria Different-Phenotype (%),[6],12.89% and 4.03%
same,Population Mitotic Cells (%),[6],72.22% and 69.23%
same,Population Normal (%),[6],100%
same,Population Pyknosed Nuclei (%),[6],7.79% and 6.81%
same,Population Tubulin-Different-Phenotype (%),[6],17.01% and 47.65%
same,Total Cell Count,[6],231 and 191
N#Cc1c(Oc2cccc(OS(=O)(=O)CCCC(F)(F)F)c2)cccc1C(F)(F)F,Population Apoptotic (%),[1],51% and 38%
same,Population Fragmented Nuclei (%),[1],13% and 27%
same,Population Healthy Nuclei (%),[1],63% and 48%
same,Population Hoechst High Intensity Objects (%),[1],2% and 7%
same,Population Membrane Permeable-Phenotype (%),[1],1% and 9%
same,Population Mitochondria Different-Phenotype (%),[1],7%
same,Population Mitotic Cells (%),[1],48% and 61%
same,Population Normal (%),[1],97% and 92%
same,Population Pyknosed Nuclei (%),[1],23% and 24%
same,Population Tubulin-Different-Phenotype (%),[1],38% and 59%
same,Total Cell Count,[1],146 and 148
same,Population Apoptotic (%),[2],31% and 66%
same,Population Fragmented Nuclei (%),[2],14% and 42%
same,Population Healthy Nuclei (%),[2],59% and 22%
same,Population Hoechst High Intensity Objects (%),[2],6% and 7%
same,Population Mitochondria Different-Phenotype (%),[2],7% and 3%
same,Population Mitotic Cells (%),[2],68% and 33%
same,Population Normal (%),[2],93% and 92%
same,Population Pyknosed Nuclei (%),[2],26% and 35%
same,Population Tubulin-Different-Phenotype (%),[2],36% and 75%
same,Total Cell Count,[2],180 and 138
same,Population Apoptotic (%),[3],50% and 54%
same,Population Fragmented Nuclei (%),[3],20% and 33%
same,Population Healthy Nuclei (%),[3],62% and 50%
same,Population Hoechst High Intensity Objects (%),[3],6% and 3%
same,Population Membrane Permeable-Phenotype (%),[3],1% and 5%
same,Population Mitochondria Different-Phenotype (%),[3],4% and 5%
same,Population Mitotic Cells (%),[3],50% and 45%
same,Population Normal (%),[3],93% and 96%
same,Population Pyknosed Nuclei (%),[3],17% and 16%
same,Population Tubulin-Different-Phenotype (%),[3],45% and 57%
same,Total Cell Count,[3],148 and 147
same,Population Apoptotic (%),[4],44% and 61%
same,Population Healthy Nuclei (%),[4],59% and 23%
same,Population Hoechst High Intensity Objects (%),[4],5% and 8%
same,Population Mitochondria Different-Phenotype (%),[4],12% and 22%
same,Population Mitotic Cells (%),[4],55% and 38%
same,Population Normal (%),[4],94% and 91%
same,Population Pyknosed Nuclei (%),[4],27% and 36%
same,Population Tubulin-Different-Phenotype (%),[4],43% and 77%
same,Total Cell Count,[4],174 and 127
same,Population Apoptotic (%),[5],60% and 38%
same,Population Fragmented Nuclei (%),[5],18% and 26%
same,Population Healthy Nuclei (%),[5],66% and 59%
same,Population Hoechst High Intensity Objects (%),[5],7% and 5%
same,Population Mitochondria Different-Phenotype (%),[5],5% and 2%
same,Population Mitotic Cells (%),[5],40% and 61%
same,Population Normal (%),[5],92% and 94%
same,Population Pyknosed Nuclei (%),[5],14%
same,Population Tubulin-Different-Phenotype (%),[5],42% and 56%
same,Total Cell Count,[5],145 and 133
same,Population Apoptotic (%),[6],52% and 59%
same,Population Fragmented Nuclei (%),[6],20% and 43%
same,Population Healthy Nuclei (%),[6],54% and 31%
same,Population Hoechst High Intensity Objects (%),[6],9% and 2%
same,Population Mitochondria Different-Phenotype (%),[6],12% and 15%
same,Population Mitotic Cells (%),[6],47% and 40%
same,Population Normal (%),[6],90% and 97%
same,Population Pyknosed Nuclei (%),[6],24% and 25%
same,Population Tubulin-Different-Phenotype (%),[6],47% and 89%
same,Total Cell Count,[6],172 and 150
